Results collected from several papers.
Each line is one published result; the experiments were not run side by side.
Target: Homeodomain-interacting protein kinase 4 (HIPK4, Homo sapiens, UniProt Q8NE63)
Sequence (Q8NE63 1-616, as in one of the studies): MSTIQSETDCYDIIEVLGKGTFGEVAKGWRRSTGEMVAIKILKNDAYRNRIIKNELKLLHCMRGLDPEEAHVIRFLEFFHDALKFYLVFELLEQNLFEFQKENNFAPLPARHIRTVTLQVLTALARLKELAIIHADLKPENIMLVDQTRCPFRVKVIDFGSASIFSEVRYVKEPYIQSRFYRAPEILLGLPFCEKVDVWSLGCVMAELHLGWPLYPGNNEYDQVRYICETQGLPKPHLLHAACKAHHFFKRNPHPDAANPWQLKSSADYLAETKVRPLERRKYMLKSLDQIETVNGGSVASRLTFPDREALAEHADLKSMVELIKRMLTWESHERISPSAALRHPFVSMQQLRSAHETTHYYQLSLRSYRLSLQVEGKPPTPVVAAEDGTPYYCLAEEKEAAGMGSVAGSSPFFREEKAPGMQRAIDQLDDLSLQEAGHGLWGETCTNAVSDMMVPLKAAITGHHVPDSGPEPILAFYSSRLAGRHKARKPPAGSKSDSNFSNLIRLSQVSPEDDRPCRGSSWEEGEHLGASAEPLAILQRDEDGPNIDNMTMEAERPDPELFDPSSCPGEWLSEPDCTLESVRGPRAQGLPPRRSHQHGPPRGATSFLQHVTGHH

O=C(O)c1ccc2c(c1)nc(NCCc1cccc(Cl)c1)c1ccncc12 has a remaining activity of 47% (enzyme activity, inhibitor, radiometric; 1 µM).
With O=C1NC(=O)c2cc(Nc3ccc(F)cc3)c(Nc3ccc(F)cc3)cc21 the remaining signal was 82.5% (cell-free assay; 0.5 µM).
The inhibition of CCCS(=O)(=O)Nc1ccc(F)c(C(=O)c2c[nH]c3ncc(-c4ccc(Cl)cc4)cc23)c1F is reported as under 10% (enzyme activity, inhibitor; 1 µM).
For N#CCCc1ccc2c(c1)-c1[nH]c3ccc([N+](=O)[O-])cc3c1CC(=O)N2, the remaining signal was 113% (cell-free assay; 0.5 µM).
For CN1CC(Oc2cnc(C#N)cc2-c2ccn3nc(NC(=O)C4CC4)cc3c2)C1, the inhibition was 2% (enzyme activity, inhibitor; 1 µM).
COc1cc2ncnc(Nc3ccc(Oc4ccccc4)cc3C)c2cc1OC gave an inhibition of 4% (enzyme activity, inhibitor; 1 µM).
The remaining activity of O=C(O)c1ccc2c(c1)nc(Nc1ccc(F)c(Cl)c1)c1ccncc12 is reported as 75% (enzyme activity, inhibitor, radiometric; 1 µM).
With CCC(=O)N[C@@H]1CC[C@H](C(=O)N(C)c2ccc(-c3nc4ccccc4o3)cc2)C1 the remaining binding was 100% (cell-free assay, competition with immobilised ligand; 1 µM).
O=C(O)c1ccc2c(c1)nc(NCc1ccccc1)c1ccncc12 has a remaining activity of 33% (enzyme activity, inhibitor, radiometric; 1 µM).
CC(C)CC(=O)N1CCc2nc(-c3ccc(Br)cc3)nc(N(C)Cc3ccccc3)c2C1 has a remaining binding of 61% (cell-free assay, competition with immobilised ligand; 0.1 µM).
COc1cccc(CCNc2nc3cc(C(=O)O)ccc3c3cnccc23)c1 gave a remaining activity of -8% (enzyme activity, inhibitor, radiometric; 1 µM).
For CNC(=O)Nc1ccc2c(c1)CC[C@@]21OC(=O)N(CC(=O)N(Cc2ccc(F)cc2)[C@@H](C)C(F)(F)F)C1=O, the remaining binding was 97% (cell-free assay, competition with immobilised ligand; 1 µM).
CCOc1cc(-c2nncn2C)ccc1Nc1ncc2cc(C)nc(NCC(C)(C)C)c2n1 gave an inhibition of under 15% (enzyme activity, inhibitor, FRET; 1 µM).
The remaining signal of O=C1Nc2ccc(Cl)cc2C1=Cc1cc(Cl)c(O)c(Cl)c1 is reported as 88.4% (cell-free assay; 0.5 µM).
With CCCOc1ccc([C@@H]2[C@@H](C(=O)O)[C@H](c3ccc4c(c3)OCO4)CN2CC(=O)Nc2c(CC)cccc2CC)cc1 the remaining binding was 65% (cell-free assay, competition with immobilised ligand; 1 µM).
The remaining activity of O=C(O)c1ccc2c(c1)nc(Nc1ccc3ccccc3c1)c1ncncc12 is reported as 109% (enzyme activity, inhibitor, radiometric; 1 µM).
For C[C@@H](c1cccc(C#N)c1)n1cc(Cl)cc(C(N)=O)c1=N, the remaining binding was 100% (cell-free assay, competition with immobilised ligand; 1 µM).
The remaining activity of COc1cccc(Nc2nc3cc(C(=O)O)ccc3c3cnccc23)c1 is reported as -14% (enzyme activity, inhibitor, radiometric; 1 µM).
With CNC(=O)c1cc(Oc2ccc(NC(=O)Nc3ccc(Cl)c(C(F)(F)F)c3)cc2)ccn1 the remaining signal was 4.85% (cell-free assay; 0.5 µM).
For CS(=O)(=O)c1cc(C2(NC(=O)c3cncc4c3cnn4-c3ccc(F)cc3)CC2)ccn1, the remaining binding was 100% (cell-free assay, competition with immobilised ligand; 1 µM).
